{"source": "ChEMBL document CHEMBL1124851", "about": "“Synthesis of (R)-(-)- and (S)-(+)-4-fluorodeprenyl and (R)-(-)- and (S)-(+)-[N-11C-methyl]-4-fluorodeprenyl and positron emission tomography studies in baboon brain” (J Med Chem, 1990)", "key": {"[1]": {"experiment": "The amount of unchanged tracer in baboon plasma was determined 10 min after injection of the carbon-11 labeled compound", "assay_type": "ADME, cell-free", "details": "papio hamadryas, read-out: Unchanged tracer", "outline": "(§1)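 Arterial plasma was sampled at 1, 10, 30 and 60 min after tracer injection in the baboon. Unchanged [N-11C-methyl]-4-fluorodeprenyl was measured by HPLC on a C18 Spherisorb 5 ODS column (250 × 4.6 mm). Mobile phase was methanol–0.05 N ammonium formate (70–30%) at 1 mL/min, with UV at 254 nm. Results are given as percent unchanged tracer.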"}, "[2]": {"experiment": "Peak plasma radioactivity for the carbon-11 labeled compound was determined at 1.5 min after injection in baboon; (Range = 0.08-0.11)", "assay_type": "ADME, cell-free", "details": "papio hamadryas, 0.025 h"}, "[3]": {"experiment": "The amount of unchanged tracer in baboon plasma was determined 30 min after injection of the carbon-11 labeled compound", "assay_type": "ADME, cell-free", "details": "papio hamadryas, read-out: Unchanged tracer", "outline": "as §1"}, "[4]": {"experiment": "The amount of unchanged tracer in baboon plasma was determined 60 min after injection of the carbon-11 labeled compound", "assay_type": "ADME, cell-free", "details": "papio hamadryas, read-out: Unchanged tracer", "outline": "as §1"}, "[5]": {"experiment": "The absolute striatal uptake of the carbon-11 labeled compound at 60 min was determined in baboon", "assay_type": "ADME", "details": "papio hamadryas, 1 h", "outline": "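PET in one young adult female baboon (Papio anubis, 12.6 kg). Anaesthesia was ketamine (10 mg/kg), then isoflurane/nitrous oxide maintenance. The same animal was used for three experiments, at least two weeks apart.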"}, "[6]": {"experiment": "The amount of unchanged tracer in baboon plasma was determined 1 min after injection of the carbon-11 labeled compound", "assay_type": "ADME, cell-free", "details": "papio hamadryas, read-out: Unchanged tracer", "outline": "as §1"}, "[7]": {"experiment": "Peak plasma radioactivity for the carbon-11 labeled compound was determined at 0.5 min after injection in baboon; (Range = 0.08-0.11)", "assay_type": "ADME, cell-free", "details": "papio hamadryas"}, "Monoamine oxidase": {"molecular_target": "T1, Monoamine oxidase (Homo sapiens, UniProt P21397+P27338)", "T1 sequence (P21397 whole entry)": "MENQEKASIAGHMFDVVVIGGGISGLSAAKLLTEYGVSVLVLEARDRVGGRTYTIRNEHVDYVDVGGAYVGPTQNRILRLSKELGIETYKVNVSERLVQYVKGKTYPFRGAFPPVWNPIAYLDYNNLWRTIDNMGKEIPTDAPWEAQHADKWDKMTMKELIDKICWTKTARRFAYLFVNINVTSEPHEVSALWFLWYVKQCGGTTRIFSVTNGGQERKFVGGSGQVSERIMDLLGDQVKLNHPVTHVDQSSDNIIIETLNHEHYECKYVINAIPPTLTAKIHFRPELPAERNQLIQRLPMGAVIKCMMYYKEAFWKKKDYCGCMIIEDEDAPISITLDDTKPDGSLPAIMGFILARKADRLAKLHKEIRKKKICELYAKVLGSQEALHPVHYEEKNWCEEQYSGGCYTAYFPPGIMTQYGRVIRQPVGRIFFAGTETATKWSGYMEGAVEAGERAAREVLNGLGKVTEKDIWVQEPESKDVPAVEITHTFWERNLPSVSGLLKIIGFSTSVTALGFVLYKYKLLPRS", "T1 sequence (P27338 whole entry)": "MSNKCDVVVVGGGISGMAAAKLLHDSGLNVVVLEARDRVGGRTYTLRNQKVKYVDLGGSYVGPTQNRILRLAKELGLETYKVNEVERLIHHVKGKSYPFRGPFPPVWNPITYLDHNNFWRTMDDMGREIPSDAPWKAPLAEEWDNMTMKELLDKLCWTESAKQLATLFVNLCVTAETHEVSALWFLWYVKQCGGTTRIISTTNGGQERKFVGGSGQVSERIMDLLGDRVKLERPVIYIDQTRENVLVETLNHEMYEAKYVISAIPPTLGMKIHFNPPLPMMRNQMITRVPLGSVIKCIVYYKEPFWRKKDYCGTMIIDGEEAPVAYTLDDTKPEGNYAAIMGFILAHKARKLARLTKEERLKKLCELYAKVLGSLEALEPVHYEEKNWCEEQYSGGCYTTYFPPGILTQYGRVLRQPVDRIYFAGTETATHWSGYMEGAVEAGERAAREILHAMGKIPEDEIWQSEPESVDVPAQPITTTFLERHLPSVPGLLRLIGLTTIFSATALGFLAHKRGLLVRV", "experiment": "In vitro inhibitory activity against Monoamine oxidase in baboon brain was determined", "assay_type": "tissue-based, Papio hamadryas", "details": "target entry is the homologue from another species"}}}
{"smiles": "C#CCN([11CH3])[C@H](C)Cc1ccc(F)cc1", "values": [{"measurement": "remaining at 10 min", "setting": "[1]", "value": 50, "unit": "%"}, {"measurement": "Peak radioactivity in blood", "setting": "[2]", "value": 0.01, "unit": "% injected dose cm**-3"}, {"measurement": "remaining at 0.5 h", "setting": "[3]", "value": 20, "unit": "%"}, {"measurement": "remaining at 1 h", "setting": "[4]", "value": 14, "unit": "%"}, {"measurement": "% injected dose/cm3", "setting": "[5]", "value": 0.053, "unit": "%"}, {"measurement": "remaining at 1 min", "setting": "[6]", "value": 96, "unit": "%"}, {"measurement": "Peak radioactivity in blood", "setting": "[7]", "value": 0.11, "unit": "% injected dose cm**-3"}]}
{"smiles": "C#CCN(C)[C@H](C)Cc1ccc(F)cc1", "values": [{"measurement": "IC50", "setting": "Monoamine oxidase", "value": 41.7, "unit": "nM"}]}
{"smiles": "C#CCN(C)[C@@H](C)Cc1ccc(F)cc1", "values": [{"measurement": "remaining at 10 min", "setting": "[1]", "value": 61, "unit": "%"}, {"measurement": "Peak radioactivity in blood", "setting": "[2]", "value": 0.01, "unit": "% injected dose cm**-3"}, {"measurement": "remaining at 0.5 h", "setting": "[3]", "value": 30, "unit": "%"}, {"measurement": "remaining at 1 h", "setting": "[4]", "value": 22, "unit": "%"}, {"measurement": "% injected dose/cm3", "setting": "[5]", "value": 0.021, "unit": "%"}, {"measurement": "remaining at 1 min", "setting": "[6]", "value": 98, "unit": "%"}, {"measurement": "Peak radioactivity in blood", "setting": "[7]", "value": 0.11, "unit": "% injected dose cm**-3"}]}
{"smiles": "C#CCN(C)C(C)Cc1ccc(F)cc1", "note": "(stereo not drawn)", "values": [{"measurement": "remaining at 10 min", "setting": "[1]", "value": 43, "unit": "%"}, {"measurement": "Peak radioactivity in blood", "setting": "[2]", "value": 0.01, "unit": "% injected dose cm**-3"}, {"measurement": "remaining at 0.5 h", "setting": "[3]", "value": 16, "unit": "%"}, {"measurement": "remaining at 1 h", "setting": "[4]", "value": 15, "unit": "%"}, {"measurement": "Uptake", "setting": "[5]", "value": 0.041, "unit": "% injected dose cm**-3"}, {"measurement": "remaining at 1 min", "setting": "[6]", "value": 96, "unit": "%"}, {"measurement": "Peak radioactivity in blood", "setting": "[7]", "value": 0.11, "unit": "% injected dose cm**-3"}]}
{"smiles": "C#CCN(C)[C@H](C)Cc1ccccc1", "note": "[SELEGILINE]", "values": [{"measurement": "Uptake", "setting": "[5]", "value": 0.057, "unit": "%"}]}
